From ChEMBL document CHEMBL3870320, “Yakushinamides, Polyoxygenated Fatty Acid Amides That Inhibit HDACs and SIRTs, from the Marine Sponge Theonella swinhoei” (J Nat Prod, 2016)

Experiments:
[1] = target: Histone deacetylase 1 (Homo sapiens) (UniProt Q13547); assay: Inhibition of human FLAG-tagged HDAC1 expressed in human 293T cells assessed as formation of amino methyl coumarin from Ac-KGLGK(Ac)-MCA measured after 30 mins by fluorescence analysis; format: cell-based
[2] = target: T1, NAD-dependent protein deacetylase sirtuin-3, mitochondrial (Homo sapiens) (UniProt Q9NTG7); assay: Inhibition of recombinant human His-tagged SIRT3 (118 to 399 residues) expressed in Escherichia coli BL21 (DE3) assessed as formation of amino methyl coumarin from Ac-VSTPVK(Ac)-MCA and NAD measured after 60 mins by fluorescence analysis
T1 sequence (whole entry): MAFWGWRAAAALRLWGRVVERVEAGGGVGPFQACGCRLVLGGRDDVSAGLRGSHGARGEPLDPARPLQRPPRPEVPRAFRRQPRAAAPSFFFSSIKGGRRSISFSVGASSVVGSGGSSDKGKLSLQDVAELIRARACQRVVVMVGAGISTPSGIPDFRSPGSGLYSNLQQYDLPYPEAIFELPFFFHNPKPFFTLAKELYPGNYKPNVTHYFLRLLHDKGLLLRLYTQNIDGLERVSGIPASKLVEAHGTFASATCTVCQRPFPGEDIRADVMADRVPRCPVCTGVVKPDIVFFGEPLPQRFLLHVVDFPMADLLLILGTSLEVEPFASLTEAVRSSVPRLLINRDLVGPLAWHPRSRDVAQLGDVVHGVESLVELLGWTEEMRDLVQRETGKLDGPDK
In short: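 His-tagged recombinant SIRT3 incubated with 100 μM Ac-VSTPVK(Ac)-MCA and NAD (final 1 mM) in 50 mM Tris-HCl pH 9.0, 4 mM MgCl2, 0.2 mM DTT for 60 min at 37 °C. Trypsin (final 20 mg/mL) was added and the mixture held 15 min more at 37 °C. Fluorescence of freed aminomethylcoumarin measured at ex 370/em 460 nm.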

[3] = target: Histone deacetylase 4 (Homo sapiens) (UniProt P56524); assay: Inhibition of human FLAG-tagged HDAC4 expressed in human 293T cells assessed as formation of amino methyl coumarin from Ac-KGLGK(Ac)-MCA measured after 30 mins by fluorescence analysis; format: cell-based
Sequence of Histone deacetylase 4 (Homo sapiens) (P56524 whole entry, the tested form may be a part): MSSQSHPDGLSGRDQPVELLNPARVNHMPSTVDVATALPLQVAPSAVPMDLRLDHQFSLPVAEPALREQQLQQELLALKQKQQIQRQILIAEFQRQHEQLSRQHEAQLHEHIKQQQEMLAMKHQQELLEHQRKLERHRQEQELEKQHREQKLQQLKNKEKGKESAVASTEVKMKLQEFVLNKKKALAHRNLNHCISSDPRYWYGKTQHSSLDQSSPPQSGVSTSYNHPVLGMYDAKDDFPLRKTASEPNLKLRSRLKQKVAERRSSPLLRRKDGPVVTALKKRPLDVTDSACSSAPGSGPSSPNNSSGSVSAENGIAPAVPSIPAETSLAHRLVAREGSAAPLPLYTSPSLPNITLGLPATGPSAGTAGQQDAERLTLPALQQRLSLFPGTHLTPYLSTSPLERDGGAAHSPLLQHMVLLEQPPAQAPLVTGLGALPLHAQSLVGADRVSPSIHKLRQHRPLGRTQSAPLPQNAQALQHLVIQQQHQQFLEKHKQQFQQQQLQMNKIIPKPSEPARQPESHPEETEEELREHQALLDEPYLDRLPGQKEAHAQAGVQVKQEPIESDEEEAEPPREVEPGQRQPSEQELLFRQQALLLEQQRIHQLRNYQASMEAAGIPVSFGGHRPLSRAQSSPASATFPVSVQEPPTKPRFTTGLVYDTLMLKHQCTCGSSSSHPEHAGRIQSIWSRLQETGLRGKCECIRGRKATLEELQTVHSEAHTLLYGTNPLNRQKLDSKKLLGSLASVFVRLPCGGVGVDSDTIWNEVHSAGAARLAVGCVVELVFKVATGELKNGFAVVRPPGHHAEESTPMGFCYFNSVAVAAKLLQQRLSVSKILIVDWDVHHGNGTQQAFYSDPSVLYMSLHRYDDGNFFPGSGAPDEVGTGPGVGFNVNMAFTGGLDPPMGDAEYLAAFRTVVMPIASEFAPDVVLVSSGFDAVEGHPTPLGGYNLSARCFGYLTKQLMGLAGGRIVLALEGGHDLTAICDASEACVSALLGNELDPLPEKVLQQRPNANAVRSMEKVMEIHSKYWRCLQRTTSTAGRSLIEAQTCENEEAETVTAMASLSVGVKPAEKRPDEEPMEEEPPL

[4] = target: T2, NAD-dependent protein deacetylase sirtuin-2 (Homo sapiens) (UniProt Q8IXJ6); assay: Inhibition of recombinant human GST-tagged SIRT2 catalytic domain using Ac-RHKK(Ac)-MCA assessed as formation of amino methyl coumarin from Ac-RHKK(Ac)-MCA and NAD measured after 60 mins by fluorescence analysis
T2 sequence (whole entry): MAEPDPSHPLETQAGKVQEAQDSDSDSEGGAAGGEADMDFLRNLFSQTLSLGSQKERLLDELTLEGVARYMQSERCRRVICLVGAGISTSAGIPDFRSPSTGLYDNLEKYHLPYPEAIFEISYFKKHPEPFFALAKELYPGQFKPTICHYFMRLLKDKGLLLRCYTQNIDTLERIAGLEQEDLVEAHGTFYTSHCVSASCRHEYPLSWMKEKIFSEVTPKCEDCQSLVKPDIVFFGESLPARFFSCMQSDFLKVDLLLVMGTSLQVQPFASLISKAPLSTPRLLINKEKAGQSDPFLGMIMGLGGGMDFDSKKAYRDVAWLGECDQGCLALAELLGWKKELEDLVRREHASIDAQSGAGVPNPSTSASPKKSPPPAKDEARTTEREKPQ
In short: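 Recombinant GST-fused SIRT2 catalytic domain with 100 μM Ac-RHKK(Ac)-MCA and NAD (final 1 mM) in 50 mM Tris-HCl pH 9.0, 4 mM MgCl2, 0.2 mM DTT, 60 min at 37 °C. Trypsin (final 20 mg/mL) then added for 15 min at 37 °C. Released aminomethylcoumarin fluorescence read at ex 370/em 460 nm.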

[5] = target: T3, NAD-dependent protein deacetylase sirtuin-1 (Homo sapiens) (UniProt Q96EB6); assay: Inhibition of recombinant human SIRT1 expressed in Escherichia coli BL21 (DE3) assessed as formation of amino methyl coumarin from Ac-RHKK(Ac)-MCA and NAD measured after 60 mins by fluorescence analysis
T3 sequence (whole entry): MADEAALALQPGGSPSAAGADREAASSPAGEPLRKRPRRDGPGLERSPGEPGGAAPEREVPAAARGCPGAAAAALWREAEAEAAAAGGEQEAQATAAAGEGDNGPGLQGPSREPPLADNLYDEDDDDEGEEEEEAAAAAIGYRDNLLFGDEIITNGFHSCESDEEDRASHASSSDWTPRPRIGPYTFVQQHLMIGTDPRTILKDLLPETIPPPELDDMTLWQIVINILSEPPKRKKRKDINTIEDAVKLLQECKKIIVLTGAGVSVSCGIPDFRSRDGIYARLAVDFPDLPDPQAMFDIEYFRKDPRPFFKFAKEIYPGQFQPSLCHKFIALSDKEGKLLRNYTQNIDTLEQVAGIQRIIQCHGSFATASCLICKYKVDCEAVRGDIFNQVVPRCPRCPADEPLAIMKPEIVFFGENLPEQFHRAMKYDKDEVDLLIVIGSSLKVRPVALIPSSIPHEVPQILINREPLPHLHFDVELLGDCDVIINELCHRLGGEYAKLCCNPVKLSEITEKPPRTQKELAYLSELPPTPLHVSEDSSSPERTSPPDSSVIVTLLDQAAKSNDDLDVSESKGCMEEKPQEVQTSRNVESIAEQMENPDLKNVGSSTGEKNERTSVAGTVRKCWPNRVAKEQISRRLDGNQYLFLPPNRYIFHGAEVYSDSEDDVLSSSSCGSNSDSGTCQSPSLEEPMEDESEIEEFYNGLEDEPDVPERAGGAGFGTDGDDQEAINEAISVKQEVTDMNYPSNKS
In short: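 SIRT1 was expressed from pCold TF in E. coli BL21 (DE3) with 0.3 mM IPTG at 16 °C for 24 h, and the (His)6 protein was purified by nickel affinity then anion exchange. Assay used 100 μM Ac-RHKK(Ac)-MCA and 1 mM NAD (final) in Tris-HCl pH 9.0 buffer for 60 min at 37 °C. Trypsin was added for 15 min, and fluorescence was read at ex 370/em 460 nm.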

[6] = target: T4, Protein deacetylase HDAC6 (Homo sapiens) (UniProt Q9UBN7); assay: Inhibition of human FLAG-tagged HDAC6 expressed in human 293T cells assessed as formation of amino methyl coumarin from Ac-KGLGK(Ac)-MCA measured after 30 mins by fluorescence analysis; format: cell-based
T4 sequence (whole entry): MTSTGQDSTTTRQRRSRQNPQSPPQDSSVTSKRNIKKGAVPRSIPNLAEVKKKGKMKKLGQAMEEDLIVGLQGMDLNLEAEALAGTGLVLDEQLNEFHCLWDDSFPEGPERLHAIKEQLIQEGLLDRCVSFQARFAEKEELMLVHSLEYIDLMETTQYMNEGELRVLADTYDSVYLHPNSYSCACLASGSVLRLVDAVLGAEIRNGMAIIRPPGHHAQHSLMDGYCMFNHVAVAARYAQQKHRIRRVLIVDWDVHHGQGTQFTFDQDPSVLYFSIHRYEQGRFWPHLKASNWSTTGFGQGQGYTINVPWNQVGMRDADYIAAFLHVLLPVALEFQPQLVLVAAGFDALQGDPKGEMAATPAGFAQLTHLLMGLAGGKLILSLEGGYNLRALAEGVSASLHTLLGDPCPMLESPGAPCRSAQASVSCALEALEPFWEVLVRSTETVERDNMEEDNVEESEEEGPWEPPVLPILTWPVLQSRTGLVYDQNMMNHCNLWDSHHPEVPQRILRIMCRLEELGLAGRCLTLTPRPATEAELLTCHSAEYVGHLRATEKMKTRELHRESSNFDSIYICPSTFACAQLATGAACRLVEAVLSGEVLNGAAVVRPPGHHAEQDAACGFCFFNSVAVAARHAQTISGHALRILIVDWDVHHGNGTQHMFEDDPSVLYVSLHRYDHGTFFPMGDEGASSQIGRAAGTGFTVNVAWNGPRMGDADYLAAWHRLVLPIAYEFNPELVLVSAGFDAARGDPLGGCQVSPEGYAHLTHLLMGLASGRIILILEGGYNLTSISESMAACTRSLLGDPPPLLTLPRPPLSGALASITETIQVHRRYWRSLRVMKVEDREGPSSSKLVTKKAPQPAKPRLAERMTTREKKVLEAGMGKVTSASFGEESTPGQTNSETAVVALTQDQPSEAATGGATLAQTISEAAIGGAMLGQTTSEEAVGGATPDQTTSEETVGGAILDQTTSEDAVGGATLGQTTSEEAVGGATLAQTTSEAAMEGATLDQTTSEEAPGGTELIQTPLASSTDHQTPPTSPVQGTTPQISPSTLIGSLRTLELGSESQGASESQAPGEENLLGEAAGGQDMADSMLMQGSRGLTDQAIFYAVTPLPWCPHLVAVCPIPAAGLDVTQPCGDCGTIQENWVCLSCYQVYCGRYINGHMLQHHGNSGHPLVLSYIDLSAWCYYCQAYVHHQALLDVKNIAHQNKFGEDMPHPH

Sequence of Histone deacetylase 1 (Homo sapiens) (Q13547 whole entry, the tested form may be a part): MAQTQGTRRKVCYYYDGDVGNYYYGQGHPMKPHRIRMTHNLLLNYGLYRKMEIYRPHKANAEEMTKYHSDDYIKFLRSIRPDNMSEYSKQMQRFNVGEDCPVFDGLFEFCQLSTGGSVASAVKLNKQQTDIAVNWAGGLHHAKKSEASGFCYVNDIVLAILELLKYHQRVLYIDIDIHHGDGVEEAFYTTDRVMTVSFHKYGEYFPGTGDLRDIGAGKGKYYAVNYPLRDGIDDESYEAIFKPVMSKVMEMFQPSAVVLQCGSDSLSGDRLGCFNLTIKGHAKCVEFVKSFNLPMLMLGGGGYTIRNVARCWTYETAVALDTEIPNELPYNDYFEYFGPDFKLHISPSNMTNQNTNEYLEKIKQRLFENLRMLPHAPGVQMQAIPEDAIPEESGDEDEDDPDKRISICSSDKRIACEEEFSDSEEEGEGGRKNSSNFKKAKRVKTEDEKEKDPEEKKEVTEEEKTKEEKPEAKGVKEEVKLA

| SMILES | IC50 [1] | IC50 [2] | IC50 [3] | IC50 [4] | IC50 [5] | IC50 [6] |
| --- | --- | --- | --- | --- | --- | --- |
| CCCCCCC[C@@H](C)C[C@@H](O)CCCCCCC[C@@H](CCCC[C@@H](OC(C)=O)[C@@H](OC(C)=O)[C@H](CCCCCCC(=O)N1CCC[C@H]1C(=O)OC)OC(C)=O)OS(=O)(=O)O | 26 µM | 79 µM | > 200 µM | > 200 µM | 16 µM | > 200 µM |
| CCCCCC[C@@H](C)[C@@H](CCCCCCCC(O)CCCC[C@@H](OC(C)=O)[C@@H](OC(C)=O)[C@H](CCCCCCC(=O)N1CCC[C@H]1C(=O)OC)OC(C)=O)OS(=O)(=O)O (some centres not stated) | 29 µM | 78 µM | 75 µM | 150 µM | 34 µM | 52 µM |
